In ChEMBL document CHEMBL1153124, “5-Lipoxygenase-activating protein inhibitors. Part 2: 3-{5-((S)-1-Acetyl-2,3-dihydro-1H-indol-2-ylmethoxy)-3-tert-butylsulfanyl-1-[4-(5-methoxy-pyrimidin-2-yl)-benzyl]-1H-indol-2-yl}-2,2-dimethyl-propionic acid (AM679)--a potent FLAP inhibitor” (Bioorg Med Chem Lett, 2010):
In brackets after ≈: the same amount, converted by molar mass.

Experiments:
[1] = Cmax in rat at 10 mg/kg, po; format: ADME, organism-based; design: dose 10 mg/kg, route oral; conditions: in vivo
How it was run: (§1)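 Rat, oral dosing at 10 mg/kg given as the sodium carboxylate salt. Read-outs: F, clearance, Cmax, AUC and half-life.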

Cytochrome P450 2D6 = Cytochrome P450 2D6 (Homo sapiens, UniProt P10635); assay: Inhibition of CYP2D6; format: ADME
Cytochrome P450 2D6, sequence (P10635 whole entry): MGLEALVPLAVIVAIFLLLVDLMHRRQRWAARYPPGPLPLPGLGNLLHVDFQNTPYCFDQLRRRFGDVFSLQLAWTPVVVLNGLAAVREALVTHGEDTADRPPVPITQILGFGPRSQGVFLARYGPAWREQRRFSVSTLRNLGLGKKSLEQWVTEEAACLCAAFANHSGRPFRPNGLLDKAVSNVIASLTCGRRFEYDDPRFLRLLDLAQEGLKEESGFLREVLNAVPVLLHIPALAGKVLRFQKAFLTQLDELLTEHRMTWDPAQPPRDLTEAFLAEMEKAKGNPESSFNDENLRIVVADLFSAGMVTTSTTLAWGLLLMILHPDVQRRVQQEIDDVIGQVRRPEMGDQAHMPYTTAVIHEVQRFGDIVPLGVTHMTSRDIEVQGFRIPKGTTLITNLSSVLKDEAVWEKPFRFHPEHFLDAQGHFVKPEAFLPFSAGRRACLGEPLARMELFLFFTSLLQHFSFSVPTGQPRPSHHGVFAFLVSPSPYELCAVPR

Cytochrome P450 3A4 = Cytochrome P450 3A4 (Homo sapiens, UniProt P08684); assay: Induction of CYP3A4 activity; format: ADME
Cytochrome P450 3A4, sequence (P08684 whole entry): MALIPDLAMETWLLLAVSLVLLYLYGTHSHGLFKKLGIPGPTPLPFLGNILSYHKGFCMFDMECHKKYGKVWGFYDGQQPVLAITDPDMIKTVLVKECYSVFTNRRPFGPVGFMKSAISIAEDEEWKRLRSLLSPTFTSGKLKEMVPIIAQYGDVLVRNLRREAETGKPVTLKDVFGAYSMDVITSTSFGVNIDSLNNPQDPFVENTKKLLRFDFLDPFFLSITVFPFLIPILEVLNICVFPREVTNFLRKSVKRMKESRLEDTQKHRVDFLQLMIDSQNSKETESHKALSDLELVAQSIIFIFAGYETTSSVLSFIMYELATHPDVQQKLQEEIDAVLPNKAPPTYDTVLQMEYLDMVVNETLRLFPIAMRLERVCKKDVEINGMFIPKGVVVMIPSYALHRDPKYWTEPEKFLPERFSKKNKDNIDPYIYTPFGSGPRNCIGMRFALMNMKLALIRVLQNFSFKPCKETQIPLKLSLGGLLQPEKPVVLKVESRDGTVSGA
How it was run: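 CYP3A4 induction assay measuring a compound's ability to raise CYP enzyme activity.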

[2] = Half life in rat at 10 mg/kg, po; format: ADME, organism-based; design: dose 10 mg/kg, route oral; conditions: in vivo; how it was run: as §1
Rattus norvegicus [3] = assay: Reduction of LTB4 production in lung lavage fluid of calcium ionophore A23187 treated rat bronchoalveolar lavage model at 10 mg/kg, po administered 4 hrs prior to calcium ionophore A23187 challenge; format: functional; design: scale not given: the % may be the effect or the level left
How it was run: (§2)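 Rat bronchoalveolar lavage model. Oral dose of 10 mg/kg as the sodium carboxylate salt, given 4 h before ionophore challenge. LTB4 and CysLT measured in lung lavage fluid; average plasma levels taken 3 h post dose.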

Rattus norvegicus [4] = assay: Reduction of CysLT production in lung lavage fluid of calcium ionophore A23187 treated rat bronchoalveolar lavage model at 10 mg/kg, po administered 4 hrs prior to calcium ionophore A23187 challenge; format: functional; design: scale not given: the % may be the effect or the level left; how it was run: as §2
[5] = Plasma concentration in calcium ionophore A23187 treated rat bronchoalveolar lavage model at 3 mg/kg, po administered 16 hrs prior to calcium ionophore A23187 challenge; format: ADME, organism-based; design: dose 3 mg/kg, route oral
How it was run: (§3)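 Rat BAL model. 3 mg/kg given orally 16 h before ionophore challenge. LTB4 and CysLT inhibition measured in lavage fluid; average plasma levels measured at that time point.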

[6] = Plasma concentration in calcium ionophore A23187 treated rat bronchoalveolar lavage model at 10 mg/kg, po administered 4 hrs prior to calcium ionophore A23187 challenge measured 3 hrs after post dose; format: ADME, organism-based; design: dose 10 mg/kg, route oral; how it was run: as §2
Blood [7] = assay: Reduction of LTB4 production in rat blood after 3 hrs; format: functional, tissue-based
Blood [8] = assay: Reduction of LTB4 production in rat blood after 4 hrs; format: functional, tissue-based
How it was run: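 Rat blood incubated with compound for 4 h, then ionophore challenge; inhibition of LTB4 production measured; IC50.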

Rattus norvegicus [9] = assay: Reduction of LTB4 production in lung lavage fluid of po dosed calcium ionophore A23187 treated rat bronchoalveolar lavage model administered 4 hrs prior to calcium ionophore A23187 challenge; format: functional
How it was run: (§4)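 Rat BAL model. Oral dose-response study with dosing 4 h before ionophore challenge; ED50 for LTB4 and CysLT in lavage fluid.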

Rattus norvegicus [10] = assay: Reduction of CysLT production in lung lavage fluid of po dosed calcium ionophore A23187 treated rat bronchoalveolar lavage model administered 4 hrs prior to calcium ionophore A23187 challenge; format: functional; how it was run: as §4
Rattus norvegicus [11] = assay: Reduction of LTB4 production in lung lavage fluid of calcium ionophore A23187 treated rat bronchoalveolar lavage model at 3 mg/kg, po administered 16 hrs prior to calcium ionophore A23187 challenge; format: functional; design: scale not given: the % may be the effect or the level left; how it was run: as §3
Rattus norvegicus [12] = assay: Reduction of CysLT production in lung lavage fluid of calcium ionophore A23187 treated rat bronchoalveolar lavage model at 3 mg/kg, po administered 16 hrs prior to calcium ionophore A23187 challenge; format: functional; design: scale not given: the % may be the effect or the level left; how it was run: as §3
Blood [13] = assay: Inhibition of LTB4 production in calcium ionophore treated A23187 human whole blood after 5 hrs; format: functional, tissue-based
How it was run: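 Human whole blood incubated with compound for an extended 5 h before ionophore challenge; LTB4 production measured. IC50 from n = 6, each n the average of two donors.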

[14] = Solubility in water; format: physicochemical
[15] = Solubility in 0.9% saline; format: physicochemical
[16] = target: T1, Arachidonate 5-lipoxygenase-activating protein (Homo sapiens, UniProt P20292); assay: Binding affinity to FLAP in human PMN derived membrane; format: cell membranes
T1 sequence (P20292 whole entry): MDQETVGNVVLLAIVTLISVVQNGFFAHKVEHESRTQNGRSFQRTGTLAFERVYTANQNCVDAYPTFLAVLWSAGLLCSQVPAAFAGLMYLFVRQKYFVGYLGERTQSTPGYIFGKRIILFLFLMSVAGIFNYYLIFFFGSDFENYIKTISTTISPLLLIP
How it was run: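 FLAP binding measured in membranes derived from human polymorphonuclear leukocytes (PMN). IC50 values are the average of n ≥ 3.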

[17] = Inhibition of LTB4 production in calcium ionophore A23187 treated human leukocytes; format: functional, cell-based; conditions: Leukocyte
How it was run: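 Human leukocytes challenged with calcium ionophore; LTB4 produced by the cells was measured. IC50 is the average of n ≥ 3.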

Blood [18] = assay: Inhibition of LTB4 production in calcium ionophore treated A23187 human whole blood after 15 mins; format: functional, tissue-based; conditions: 0.25 h
Cytochrome P450 2C9 = Cytochrome P450 2C9 (Homo sapiens, UniProt P11712); assay: Inhibition of CYP2C9; format: ADME
Cytochrome P450 2C9, sequence (P11712 whole entry): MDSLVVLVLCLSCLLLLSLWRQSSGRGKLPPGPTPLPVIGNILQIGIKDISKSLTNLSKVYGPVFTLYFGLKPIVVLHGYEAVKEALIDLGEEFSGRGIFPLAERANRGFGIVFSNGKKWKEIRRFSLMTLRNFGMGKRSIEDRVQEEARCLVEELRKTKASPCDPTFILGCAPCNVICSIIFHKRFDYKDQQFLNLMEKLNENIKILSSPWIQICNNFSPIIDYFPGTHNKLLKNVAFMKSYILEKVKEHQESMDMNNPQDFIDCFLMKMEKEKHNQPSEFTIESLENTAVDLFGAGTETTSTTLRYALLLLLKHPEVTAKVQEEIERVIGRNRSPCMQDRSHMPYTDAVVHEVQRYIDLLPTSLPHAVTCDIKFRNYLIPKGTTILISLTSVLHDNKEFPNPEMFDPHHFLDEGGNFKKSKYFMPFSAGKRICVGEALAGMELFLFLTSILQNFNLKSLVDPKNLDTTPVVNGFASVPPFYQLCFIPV

[19] = Clearance in rat at 10 mg/kg, po; format: ADME, organism-based; design: dose 10 mg/kg, route oral; conditions: in vivo; how it was run: as §1
[20] = Bioavailability in rat at 10 mg/kg; format: ADME, organism-based; conditions: in vivo; how it was run: as §1

- Cmax [1]: 1.6 µM
- INH (Cytochrome P450 2D6): > 30 µM
- Activity (Cytochrome P450 3A4): Not Active
- half-life [2]: 6.8 h
- concentration at 16 h [5]: 0.004 µM
- concentration at 3 h [6]: 0.605 µM
- IC50 (Blood [7]): 0.125 µM
- IC50 (Blood [8]): 0.009 µM
- IC50 (Blood [13]): 0.053 µM
- solubility [14]: 10 mg/mL (≈ 14.4 mM)
- solubility [15]: 0.03 mg/mL (≈ 0.0433 mM)
- IC50 [16]: 0.0022 µM
- IC50 [17]: 0.0006 µM
- IC50 (Blood [18]): 0.154 µM
- IC50 (Cytochrome P450 2C9): 3.7 µM
- CL/F [19]: 0.66 L/h/kg
- bioavailability [20]: 29%
Structure (SMILES): COc1cnc(-c2ccc(Cn3c(CC(C)(C)C(=O)O)c(SC(C)(C)C)c4cc(OC[C@@H]5Cc6ccccc6N5C(C)=O)ccc43)cc2)nc1
- Activity (Rattus norvegicus [3]): 98%
- Activity (Rattus norvegicus [4]): 87%
- ED50 (Rattus norvegicus [9]): 0.8 mg/kg
- ED50 (Rattus norvegicus [10]): 1.4 mg/kg
- Activity (Rattus norvegicus [11]): 77%
- Activity (Rattus norvegicus [12]): 45%
